Rows were chosen to be rich in hits. Some 5.9% of all compounds tested hit in one or more screens of this group.
T cruzi growth-1 – inhibitors of T. cruzi proliferation; T. cruzi beta-gal in NIH3T3, GalScreen luminescence, 90 h; inhibition, % at 8.34 µM; 77,000 tested, 5.9% active; AID 624255;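 active = mean inhibition above about 93%, with at least 55% of replicates each passing it, limit read from the data, passing the limit was not always enough; inconclusive = only one of those two conditions holds; inactive = neither condition holds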
IDH1 mut inh – IDH1 R132H (human) inhibition; O75874; IDH1 R132H reductase, diaphorase/resazurin fluorescence, 60 min; inhibition, % at 10 µM; 70,000 tested, 0.18% active; AID 624101; in the data active = inhibition above about 34%; inconclusive = no clear call, values can overlap the other calls; inactive = below about 11%;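 note: 0% = DMSO and 100% = no enzyme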
Target sequence (O75874 whole entry R132H): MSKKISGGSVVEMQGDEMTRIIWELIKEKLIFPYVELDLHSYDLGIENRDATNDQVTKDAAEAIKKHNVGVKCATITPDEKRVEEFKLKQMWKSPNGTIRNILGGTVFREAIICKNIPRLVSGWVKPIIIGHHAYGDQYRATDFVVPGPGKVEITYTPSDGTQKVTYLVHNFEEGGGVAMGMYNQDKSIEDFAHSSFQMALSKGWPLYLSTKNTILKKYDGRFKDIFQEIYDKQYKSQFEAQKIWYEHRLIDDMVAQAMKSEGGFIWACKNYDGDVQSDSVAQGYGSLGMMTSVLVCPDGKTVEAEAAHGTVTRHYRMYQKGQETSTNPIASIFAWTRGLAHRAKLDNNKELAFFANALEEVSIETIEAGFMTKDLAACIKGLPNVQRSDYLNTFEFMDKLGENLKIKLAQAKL
KDM4C inh – KDM4C (human) demethylase inhibition | Q9H3R0 | GST-KDM4C 2-372, H3K9me3 peptide, LANCE TR-FRET | inhibition, % at 12.5 µM | 96,000 tested, 0.15% active | AID 720574;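 active = mean replicate inhibition above about 25%, with at least 55% of replicates also reaching it, limit read from the data, passing the limit was not always enough; inconclusive = only one of those two conditions met; inactive = neither condition met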
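Assay system: GST-GASC-1 enzyme fragment 2-372 | Amount: 10 nM enzyme | Medium: HEPES buffer, pH 7.5, plus ascorbate | Reagent: H3K9me3 peptide substrate, Fe(II), 2-oxoglutarate | Doses: Single-point compound screen | Incubation: 30 min demethylation and 1 h detection at room temperature | Measured by: LANCE TR-FRET, excitation 340 nm, emissions 618 and 671 nm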
Pf Dd2 inh – P. falciparum Dd2 growth inhibition. SYBR Green, 72 h; active compounds read low. activity change, % at 10 µM. 94,000 tested, 2.3% active; in the data active = activity change below about -80%; inconclusive = no clear call, values can overlap the other calls
T cruzi growth-2 – blocks T. cruzi growth in NIH3T3 host cells. T. cruzi beta-gal in NIH3T3, GalScreen luminescence, 90 h. 5,600 tested, 72% active. shares compounds with T cruzi growth-1. AID 651739. inhibition, % at 8.35 µM;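 active = mean replicate inhibition above about 95% and at least 55% of replicates individually reaching it, limit read from the data; inconclusive = only one of the two criteria is met; inactive = neither criterion is met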
T cruzi growth-3 – Trypanosoma cruzi proliferation inhibition; 5,600 tested, 21% active; inhibition, % at 2.09 µM; T. cruzi beta-gal in NIH3T3, GalScreen luminescence, 90 h; AID 651740; shares compounds with T cruzi growth-1;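 active = mean inhibition above about 95%, with at least 55% of replicates also reaching it, limit read from the data; inconclusive = meets just one of the two conditions; inactive = meets neither condition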;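 note: plate controls were neutral control median for no effect and positive control median for full effect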
3T3 cytotox – NIH/3T3 (mouse) viability loss | shares compounds with T cruzi growth-1 | NIH/3T3 viability, CellTiter-Glo ATP luminescence, 90 h | cytotoxicity (signal decrease), % at 8.35 µM | 5,600 tested, 14% active | AID 651742;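 active = mean signal decrease across replicates above about 35% based on untreated-well scatter, with enough replicates individually passing, limit read from the data; inconclusive = no rule stated though some were filed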;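 note: 0% = median of neutral control wells and 100% = median of positive control wells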
NIH3T3 tox 2 – cytotoxicity in mouse NIH/3T3 fibroblasts; 5,600 tested, 56% active; AID 651744; shares compounds with T cruzi growth-1; NIH/3T3 viability, CellTiter-Glo ATP luminescence, 90 h; inhibition, % at 24.9 µM;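 active = mean loss of cell viability signal at or above a set limit, and enough replicates individually reaching it; inconclusive = meets only the mean limit or only the replicate share; inactive = meets neither condition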;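 note: 0% = median of neutral control wells and 100% = median of positive control wells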
The depositor's hits bear a star.

C[C@H]1CCCCO[C@H](CN(C)CC2CCCCC2)[C@@H](C)CN([C@@H](C)CO)C(=O)c2cc(NC(=O)Nc3ccc(F)cc3)ccc2O1 was read as T cruzi growth-1 115*, IDH1 mut inh 0, KDM4C inh -2, Pf Dd2 inh -83*, T cruzi growth-2 97*, T cruzi growth-3 114*, 3T3 cytotox 47* and NIH3T3 tox 2 103*.
Screening COc1cccc(C(=O)Nc2ccc3c(c2)C(=O)N(C)C[C@@H](OC)[C@H](C)CN(CCc2ccccc2)[C@@H](C)CO3)c1 returned T cruzi growth-1 92*, IDH1 mut inh -1, KDM4C inh -1, Pf Dd2 inh -49, T cruzi growth-2 108*, T cruzi growth-3 83, 3T3 cytotox 28 and NIH3T3 tox 2 8.
C[C@@H]1CCCCO[C@@H](CN(C)C(=O)Nc2ccccc2)[C@H](C)CN([C@H](C)CO)C(=O)c2cc(NC(=O)NC3CCCCC3)ccc2O1 was read as T cruzi growth-1 105*, IDH1 mut inh -3, KDM4C inh -1, Pf Dd2 inh -48, T cruzi growth-2 101*, T cruzi growth-3 47, 3T3 cytotox 14 and NIH3T3 tox 2 11.
Screening CN1c2ccc(Br)cc2[C@@H]2[C@@H](CCN2C(=O)C2CC2)[C@H]1CO returned T cruzi growth-1 61, KDM4C inh 3 and Pf Dd2 inh -47.
Screening Cn1cnc(CCNC(=O)C[C@@H]2CC[C@H]3[C@@H](COC[C@H](O)CN3C(=O)Nc3ccc(C(F)(F)F)cc3)O2)c1 returned T cruzi growth-1 52, KDM4C inh 0 and Pf Dd2 inh -18.
`O=C(CCN1CCCCC1)NCC[C@H]1CC[C@H](NC(=O)Cc2cccnc2)[C@@H](CO)O1` gave T cruzi growth-1 -33, IDH1 mut inh 0, KDM4C inh 0 and Pf Dd2 inh 27.
Screening Cc1ccc(S(=O)(=O)N(C)C[C@H]2OCCCC[C@@H](C)Oc3ccc(NC(=O)Nc4ccccc4)cc3C(=O)N([C@@H](C)CO)C[C@H]2C)cc1 returned T cruzi growth-1 inconclusive, IDH1 mut inh -2, KDM4C inh 0, Pf Dd2 inh -74, T cruzi growth-2 106*, T cruzi growth-3 103*, 3T3 cytotox -17 and NIH3T3 tox 2 19.
CCCNC(=O)[C@H]1[C@H](CO)[C@H]2Cn3c(ccc(-c4cccc(F)c4)c3=O)[C@@H]1N2C(C)=O was read as T cruzi growth-1 40, KDM4C inh 0 and Pf Dd2 inh 8.
For C[C@@H]1CCCCO[C@@H](CN(C)CC2CCCCC2)[C@@H](C)CN([C@@H](C)CO)C(=O)c2cc(NC(=O)Nc3ccc(C(F)(F)F)cc3)ccc2O1 the results were T cruzi growth-1 99*, Pf Dd2 inh -53, T cruzi growth-2 inconclusive, T cruzi growth-3 112*, 3T3 cytotox 122* and NIH3T3 tox 2 103*.
`CC(C)(C)c1csc(-c2sccc2CS(=O)(=O)c2ccc(Cl)cc2)n1` gave IDH1 mut inh 1.
C[C@H]1CCCCO[C@H](CN(C)C)[C@@H](C)CN([C@@H](C)CO)C(=O)c2cc(NC(=O)Nc3cccc4ccccc34)ccc2O1 was read as T cruzi growth-1 29, IDH1 mut inh -9, KDM4C inh 1 and Pf Dd2 inh -59.
C[C@@H]1CN([C@@H](C)CO)C(=O)c2cc(C#CC3CCCCC3)cnc2O[C@H]1CN(C)S(=O)(=O)c1ccc(F)cc1 was read as T cruzi growth-1 101*, IDH1 mut inh 8, KDM4C inh 12, Pf Dd2 inh -39, T cruzi growth-2 105*, T cruzi growth-3 98*, 3T3 cytotox 21 and NIH3T3 tox 2 99*.
For Cc1noc(C)c1NC(=O)Nc1ccc2c(c1)C(=O)N(C)[C@@H]1CC[C@H](CC(=O)N[C@H]3CCN(Cc4ccccc4)C3)O[C@@H]1CO2 the results were T cruzi growth-1 109*, KDM4C inh 2, Pf Dd2 inh -19, T cruzi growth-2 27, T cruzi growth-3 8, 3T3 cytotox -4 and NIH3T3 tox 2 -1.

Screening results: PubChem BioAssay, Broad Institute
